# Results as given in ChEMBL document CHEMBL4004837, “Synthesis and Characterization of Urofuranoic Acids: In Vivo Metabolism of 2-(2-Carboxyethyl)-4-methyl-5-propylfuran-3-carboxylic Acid (CMPF) and Effects on in Vitro Insulin Secretion” (J Med Chem, 2017).
# Key:
# Liver [1] = experiment: (§1) Drug metabolism in CD1 mouse liver assessed as monoacylglycerol conjugate formation at 6 mg/kg, ip dosed once daily for 3 days followed by dosing of 1:1 mixtures of 2-(2-(Carboxy-13C)ethyl)-4-methyl-5-propylfuran-3-carboxylic-2-13C Acid and test compound on day 4 and 5 measured 1 hr post dose on day 5 by HPLC-MS analysis; assay type: ADME, organism-based; conditions: in vivo
# Procedure, shortened: (§2)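 Mice received CMPF 6 mg/kg intraperitoneally for three days, then 1:1 labeled/unlabeled CMPF mixtures on days four and five. On day five they were euthanized 1 h post-dose, and plasma, adipose, muscle and liver were collected. Samples were analysed by HPLC-MS, with MS/MS of product ions. Metabolites were identified by the distinctive isotope patterns from the 1:1 label mixture.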
# Plasma [2] = experiment: (§3) Drug metabolism in CD1 mouse plasma assessed as glucuronide conjugate formation at 6 mg/kg, ip dosed once daily for 3 days followed by dosing of 1:1 mixtures of 2-(2-Carboxyethyl)-4-methyl-5-(1-propyl-1-13C)furan-3-carboxylic Acid and test compound on day 4 and 5 measured 1 hr post dose on day 5 by HPLC-MS analysis; assay type: ADME, organism-based; conditions: in vivo
# Procedure, shortened: (§4)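 CMPF given 6 mg/kg i.p. once daily for three days. On days four and five, 1:1 mixtures of stable-isotope-labelled and unlabelled CMPF were dosed. Mice were killed 1 h after the day-five dose. Plasma, adipose, muscle and liver were collected and analysed by HPLC-MS (MS/MS for product ions). Metabolites were identified by their distinctive isotope patterns from the labelled/unlabelled mixture.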
# [3] = Suppression of glucose-stimulated insulin secretion in mouse pancreatic islet at 200 uM incubated for 24 hrs followed by glucose stimulation for 20 mins by HTRF assay; assay type: ADME, cell-based
# Procedure, shortened: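 Mouse islets treated with compounds at 200 µM. Insulin secretion was then measured under low- and high-glucose GSIS conditions and under KCl stimulation, and intracellular insulin content was measured. Mean of n = 4-5 experiments with SEM.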
# [4] = Volume of distribution in mouse at 1 mg/kg, iv; assay type: ADME, organism-based; conditions: in vivo
# Procedure, shortened: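 Mouse pharmacokinetics after single intravenous CMPF dosing at 1 or 3 mg/kg. Plasma exposure was followed over time to derive AUC, C0, terminal half-life, clearance and volume of distribution.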
# [5] = as §1, with “adipose” for “liver”, “oxidative metabolites” for “monoacylglycerol conjugate”; assay type: ADME, organism-based, Adipose tissue; conditions: in vivo; procedure, shortened: as §2
# Plasma [6] = experiment: as §3, with “loss of C2 carboxyl during fragmentation” for “glucuronide conjugate formation”; assay type: ADME, organism-based; conditions: in vivo; procedure, shortened: as §4
# Liver [7] = experiment: as §1, with “glycerol” for “monoacylglycerol”; assay type: ADME, organism-based; conditions: in vivo; procedure, shortened: as §2
# Plasma [8] = experiment: (§5) Drug metabolism in CD1 mouse plasma assessed as loss of C2 carboxyl during fragmentation at 6 mg/kg, ip dosed once daily for 3 days followed by dosing of 1:1 mixtures of 2-(2-Carboxyethyl)-4-methyl-5-propyl-(3-13C-furan)-3-13Ccarboxylate and test compound on day 4 and 5 measured 1 hr post dose on day 5 by HPLC-MS analysis; assay type: ADME, organism-based; conditions: in vivo; procedure, shortened: as §4
# [9] = as §1, with “adipose” for “liver”, “diacylglycerol” for “monoacylglycerol”; assay type: ADME, organism-based, Adipose tissue; conditions: in vivo; procedure, shortened: as §2
# [10] = Clearance in mouse at 1 mg/kg, iv; assay type: ADME, organism-based; conditions: in vivo
# Liver [11] = experiment: as §5, with “liver” for “plasma”, “2-(2-(Carboxy-13C)ethyl)-4-methyl-5-propylfuran-3-carboxylic-2-13C Acid” for “2-(2-Carboxyethyl)-4-methyl-5-propyl-(3-13C-furan)-3-13Ccarboxylate”; assay type: ADME, organism-based; conditions: in vivo; procedure, shortened: as §2
# [12] = Suppression of high glucose stimulated insulin secretion in mouse pancreatic islets at 200 uM treated for 24 hrs followed by glucose stimulation for 20 mins by HTRF assay relative to control; assay type: ADME, cell-based; conditions: pancreatic islet
# Procedure, shortened: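 Mouse islet screening assay in high-glucose (20 mM) medium with compounds at 200 µM. Insulin secretion is expressed as fold change relative to vehicle. Mean of n = 4 experiments with SEM; significance by Student's t-test, p ≤ 0.05.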
# [13] = (§6) Drug metabolism in CD1 mouse adipose assessed as glycerol conjugate formation at 6 mg/kg, ip dosed once daily for 3 days followed by dosing of 1:1 mixtures of 2-(2-Carboxyethyl)-4-methyl-5-propyl-(3-13C-furan)-3-13Ccarboxylateand test compound on day 4 and 5 measured 1 hr post dose on day 5 by HPLC-MS analysis; assay type: ADME, organism-based, Adipose tissue; conditions: in vivo; procedure, shortened: as §2
# Plasma [14] = experiment: as §1, with “plasma” for “liver”, “oxidative metabolites” for “monoacylglycerol conjugate”; assay type: ADME, organism-based; conditions: in vivo; procedure, shortened: as §4
# [15] = Drug excretion in human urine assessed as CMPF formation; assay type: ADME
# [16] = AUC in mouse at 3 mg/kg, iv; assay type: ADME, organism-based; conditions: in vivo
# [17] = as §6, with “2-(2-Carboxyethyl)-4-methyl-5-(1-propyl-1-13C)furan-3-carboxylic Acid and” for “2-(2-Carboxyethyl)-4-methyl-5-propyl-(3-13C-furan)-3-13Ccarboxylateand”; assay type: ADME, organism-based, Adipose tissue; conditions: in vivo; procedure, shortened: as §2
# Plasma [18] = experiment: as §3, with “glycerol” for “glucuronide”; assay type: ADME, organism-based; conditions: in vivo; procedure, shortened: as §4
# Hepatocyte = experiment: Cytotoxicity against mouse primary hepatocytes assessed as fold change in capase3/7 activity by Caspase-Glo 3/7 assay relative to DMSO; assay type: cell-based
# Plasma [19] = experiment: as §3, with “2-(2-(Carboxy-13C)ethyl)-4-methyl-5-propylfuran-3-carboxylic-2-13C” for “2-(2-Carboxyethyl)-4-methyl-5-(1-propyl-1-13C)furan-3-carboxylic”; assay type: ADME, organism-based; conditions: in vivo; procedure, shortened: as §4
# Plasma [20] = experiment: as §1, with “plasma” for “liver”, “glycerol” for “monoacylglycerol”; assay type: ADME, organism-based; conditions: in vivo; procedure, shortened: as §4
# [21] = as §1, with “muscle” for “liver”, “glycerol” for “monoacylglycerol”; assay type: ADME, organism-based, Muscle tissue; conditions: in vivo; procedure, shortened: as §2
# [22] = as §3, with “muscle” for “plasma”, “oxidative metabolites” for “glucuronide conjugate”; assay type: ADME, organism-based, Muscle tissue; conditions: in vivo; procedure, shortened: as §4
# Plasma [23] = experiment: as §3, with “diacylglycerol” for “glucuronide”; assay type: ADME, organism-based; conditions: in vivo; procedure, shortened: as §4
# [24] = as §1, with “adipose” for “liver”, “2-(2-Carboxyethyl)-4-methyl-5-(1-propyl-1-13C)furan-3-carboxylic” for “2-(2-(Carboxy-13C)ethyl)-4-methyl-5-propylfuran-3-carboxylic-2-13C”; assay type: ADME, organism-based, Adipose tissue; conditions: in vivo; procedure, shortened: as §2
# HEK293 = experiment: Cytotoxicity against HEK293 cells assessed as fold change in capase3/7 activity by Caspase-Glo 3/7 assay relative to DMSO; assay type: cell-based; conditions: human
# Liver [25] = experiment: Drug metabolism in CD1 mouse liver assessed as oxidative metabolites formation at 6 mg/kg, ip dosed once daily for 3 days followed by dosing of 1:1 mixtures of 2-(2-Carboxyethyl)-4-methyl-5-(1-propyl-1-13C)furan-3-carboxylic Acid and test compound on day 4 and 5 measured 1 hr post dose on day 5 by HPLC-MS analysis; assay type: ADME, organism-based; conditions: in vivo; procedure, shortened: as §2
# [26] = as §6, with “oxidative metabolites” for “glycerol conjugate”; assay type: ADME, organism-based, Adipose tissue; conditions: in vivo; procedure, shortened: as §2
# [27] = as §5, with “muscle” for “plasma”, “2-(2-Carboxyethyl)-4-methyl-5-(1-propyl-1-13C)furan-3-carboxylic Acid” for “2-(2-Carboxyethyl)-4-methyl-5-propyl-(3-13C-furan)-3-13Ccarboxylate”; assay type: ADME, organism-based, Muscle tissue; conditions: in vivo; procedure, shortened: as §2
compound,measurement,setting,value
CCCc1oc(CCC(=O)O)c(C(=O)O)c1C,Drug metabolism,Liver [1],Metabolite_Notdetected
same,Drug metabolism,Plasma [2],Metabolite_Detected
same,Activity,[3],Toxic
same,Vd,[4],0.2 L/kg
same,Drug metabolism,[5],Metabolite_Notdetected
same,Drug metabolism,Plasma [6],Metabolite_Detected
same,Drug metabolism,Liver [7],Metabolite_Notdetected
same,Drug metabolism,Plasma [8],Metabolite_Detected
same,Drug metabolism,[9],Metabolite_Notdetected
same,clearance,[10],0.66 mL/min/kg
same,Drug metabolism,Liver [11],Metabolite_Detected
same,Activity,[12],Toxic
same,Drug metabolism,[13],Metabolite_Notdetected
same,Drug metabolism,Plasma [14],Metabolite_Notdetected
same,Drug excretion,[15],1 to 5 mg/day
same,AUC,[16],210 µM·h
same,Drug metabolism,[17],Metabolite_Notdetected
same,Drug metabolism,Plasma [18],Metabolite_Notdetected
same,fold change (FC),Hepatocyte,0.7 to 0.8
same,Drug metabolism,Plasma [19],Metabolite_Detected
same,Drug metabolism,Plasma [20],Metabolite_Notdetected
same,Drug metabolism,[21],Metabolite_Notdetected
same,Drug metabolism,[22],Metabolite_Notdetected
same,Drug metabolism,Plasma [23],Metabolite_Notdetected
same,Drug metabolism,[24],Metabolite_Notdetected
same,fold change (FC),HEK293,0.8 to 1.1
same,Drug metabolism,Liver [25],Metabolite_Notdetected
same,Drug metabolism,[26],Metabolite_Notdetected
same,Drug metabolism,[27],Metabolite_Detected
